Experimental data from publication PMC7056050 (Clinical and Translational Gastroenterology, 2020).

Columns and labels:
[1] = molecular target: T1, claudin-1 (Mus musculus, UniProt O88551); assay: Ex vivo peptide staining; assay type: binding; conditions: for Mean fluorescence intensity, adenoma vs normal: ex vivo staining, 0.5 μM peptide, paired t tests, n = 6 per group
T1 sequence (O88551 1-211): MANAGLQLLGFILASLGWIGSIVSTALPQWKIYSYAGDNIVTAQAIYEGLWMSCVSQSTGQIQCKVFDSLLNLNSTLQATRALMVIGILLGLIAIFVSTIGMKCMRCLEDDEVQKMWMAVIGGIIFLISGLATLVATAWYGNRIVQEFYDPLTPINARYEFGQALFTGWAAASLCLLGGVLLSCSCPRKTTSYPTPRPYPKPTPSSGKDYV
Procedure, shortened: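 Distal colon was opened, rinsed in cold PBS, fixed ~48 h in 10% neutral-buffered formalin, moved to 70% ethanol and processed for histology. Adjacent sections were deparaffinized and antigen-retrieved. Blocking was 2% BSA ~1 h, then 0.5 μM peptide for 10 min. For colocalization, peptide came first, then anti-claudin-1 antibody detected with AF488 goat anti-rabbit IgG. Imaged by inverted confocal microscopy.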

[2] = molecular target: T1, claudin-1; assay: Side-view confocal endomicroscopy of colon in vivo; design: species or system CPC;Apc mice; conditions: for Binding/staining pattern in normal colon on confocal images: in vivo, ~1 hour after i.v. 200 μM in 200 μL PBS
[3] = molecular target: T1, claudin-1; assay type: in vivo, CPC;Apc mice; conditions: wide-field NIR fluorescence after intravenous administration
Procedure, shortened: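 Mice aged 2–4 months ate chlorophyll-free chow for 1 week, were fasted 4–6 h and had the colon rinsed with water. They were under isoflurane 2–4% in oxygen (0.5 L/min). A rigid endoscope in the distal colon gave 671 nm excitation; 200 μM peptide in 200 μL PBS was given i.v. Images were taken 0–24 h and normalised to coregistered reflectance. T/B ratios used mean intensity of three 20×20 μm2 regions each for adenoma and adjacent normal mucosa. Control peptide was imaged in the same mouse 7 days later. n = 6 mice per group; data log-transformed; paired t tests.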

[4] = Serum stability by HPLC, incubation in mouse serum ex vivo; assay type: in vitro ADME; conditions: 30 uM peptide in mouse serum at 37 °C, supernatant analysed by HPLC
Procedure, shortened: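 Peptide at 30 uM was incubated in mouse serum at 37 °C for up to 24 h. Samples were taken at 0, 1, 2 and 24 h and centrifuged at 14,000 rpm. Supernatant aliquots were analysed by HPLC at each time point.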

[5] = Biodistribution in major organs; design: species or system CPC;Apc mice; conditions: organs ex vivo ~1 hour after i.v. injection, IVIS, n = 6
Procedure, shortened: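 CPC;Apc mice received 200 μL PBS containing 200 μM labelled peptide, control peptide or free Cy5.5 i.v. They were sacrificed ~1 h later. Organs were rinsed in cold PBS, dried and imaged unperfused (ex 640 nm, em 720 nm). Intensity was averaged from three regions per organ. Values were log-transformed and fitted to an ANOVA with 24 means (3 groups, 8 tissues) plus mouse effects.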

[6] = ex vivo, peptide then anti-claudin-1 antibody-AF488, merged image

## SPTSSRR [SPT*-Cy5.5, reference compound]
[1]; 0.5 μM peptide for 10 minutes on formalin-fixed sections, confocal microscope
  Staining of adenoma and normal colon sections: Minimal signal
[1]
  Mean fluorescence intensity, adenoma vs normal: No difference
[2]
  Binding/staining pattern in normal colon on confocal images: vague appearance of crypt structures
[3]
  Fluorescence signal from nonpolypoid adenoma: minimal signal
  Fluorescence signal from polypoid adenoma: minimal signal

## RTSPSSR [RTS*-Cy5.5]
[4]
  Peptide stability in mouse serum by HPLC at 24 hours: signs of peptide breakdown
[1]
  Mean fluorescence intensity, adenoma vs normal: significantly greater for adenoma vs normal
[1]; [6]
  Correlation ρ of co-staining with anti-claudin-1 antibody, adenoma: 0.66
  Correlation ρ of co-staining with anti-claudin-1 antibody, normal colon: 0.60
[5]
  Mean fluorescence intensity, adenoma vs adjacent normal colon: significantly greater
[2]; confocal, ~1 hour after injection, paired t test, n = 11 mice
  Mean fluorescence intensity, adenoma vs adjacent normal colon: significantly greater for adenoma than for adjacent normal colon
[2]
  Binding/staining pattern in normal colon on confocal images: binding at tight junctions in between cells
[3]
  Fluorescence signal from nonpolypoid adenoma: increased intensity
